ChEMBL document CHEMBL4680123, “Synthesis of novel 3-halo-3-nitroflavanones and their activities as DNA methyltransferase inhibitors in cancer cells” (Eur J Med Chem, 2020)
Calls of active or inactive are those of the source. No cut-off for these calls is given here.

Columns and labels:
KG-1 = assay: Cytotoxicity against human KG-1 cells assessed as reduction in cell viability measured after 72 hrs by APTlite one step luminescence assay; format: functional, cell-based; conditions: KG-1, 72 h
HCT-116 = assay: Cytotoxicity against human HCT-116 cells assessed as reduction in cell viability measured after 72 hrs by APTlite one step luminescence assay; format: functional, cell-based; conditions: HCT-116, 72 h
How it was run: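 KG-1 cells were seeded at 2x10^4 cells/ml in RPMI-1640 with 15% FCS, and HCT116 cells at 1.5x10^4 cells/ml in MEM with HEPES, L-glutamine and 10% FCS, at 37 °C, 5% CO2. Compound was given at 3.2x10-9 to 1x10-5 M on day 0 and again on days 2 and 3. ATP-luminescence read-out on day 4. EC50 is the concentration giving 50% viability loss versus untreated cells. Mean of at least two independent experiments run in duplicate.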

[1] = Chemical stability of compound in DNMT3A-c enzyme buffer assessed as half life at 1 mM by HPLC analysis; format: physicochemical
How it was run: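 Followed over 15 h by reverse-phase HPLC (H2O/acetonitrile gradient with 0.1% formic acid), detection at 250 nm. Remaining compound taken from HPLC peak area. Mean of at least two experiments.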

[2] = molecular target: DNA (cytosine-5)-methyltransferase 3B (Homo sapiens) (UniProt Q9UBC3); assay: Inhibition of human DNMT3B in human KG-1 cells expressing cmv-firefly luciferase assessed as increase in luminescence incubated for 24 hrs by luciferase reporter gene assay relative to control; format: cell-based; conditions: dose 3.2-10 µM
How it was run: (§1)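 KG-1 cells stably carrying firefly luciferase under a 50% methylated CMV promoter were seeded at 20 000 cells/well. They were exposed to compound (3.2–10 µM range) or DMSO for 24 h, then luciferase was quantified by One-Glo luminescence. Result is fold induction over DMSO control. Mean of three experiments with standard error.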

[3] = molecular target: DNA (cytosine-5)-methyltransferase 3B (Homo sapiens) (UniProt Q9UBC3); assay: Inhibition of human DNMT3B in human KG-1 cells expressing cmv-firefly luciferase assessed as increase in luminescence at 5 uM incubated for 24 hrs by luciferase reporter gene assay relative to control; format: cell-based; how it was run: as §1
[4] = molecular target: DNA (cytosine-5)-methyltransferase 3A (Homo sapiens) (UniProt Q9Y6K1); assay: Inhibition of human DNMT3A catalytic domain expressed in Escherichia coli Rosetta-gamiTM 2(DE3) pLysS competent cells using biotinylated 6-FAM double strand DNA comprising unique CpG site […] incubated for 1 hrs by fluorescence based assay
[5] = molecular target: DNA (cytosine-5)-methyltransferase 3B (Homo sapiens) (UniProt Q9UBC3); assay: Inhibition of human DNMT3B in human KG-1 cells expressing cmv-firefly luciferase assessed as increase in luminescence upto 10 uM incubated for 24 hrs by luciferase reporter gene assay relative to control; format: cell-based; conditions: dose microM <=10, time 24.0 hrs
How it was run: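 KG-1 cells stably carrying firefly luciferase (luc+) under a 50%-methylated CMV promoter, seeded at 20 000 cells/well. Treated 24 h with compound (3.2–10 µM) or DMSO. Luciferase quantified by One-Glo luminescence and expressed as fold induction over DMSO control. Mean of three experiments with standard error.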

[6] = molecular target: DNA (cytosine-5)-methyltransferase 3A (Homo sapiens) (UniProt Q9Y6K1); assay: Inhibition of human DNMT3A catalytic domain expressed in Escherichia coli Rosetta-gamiTM 2(DE3) pLysS competent cells using biotinylated 6-FAM double strand DNA comprising unique CpG site […] at 32 uM incubated for 1 hrs by fluorescence based assay

Sequence of DNA (cytosine-5)-methyltransferase 3A (Homo sapiens) (Q9Y6K1 whole entry, looked up, the tested form may be a part): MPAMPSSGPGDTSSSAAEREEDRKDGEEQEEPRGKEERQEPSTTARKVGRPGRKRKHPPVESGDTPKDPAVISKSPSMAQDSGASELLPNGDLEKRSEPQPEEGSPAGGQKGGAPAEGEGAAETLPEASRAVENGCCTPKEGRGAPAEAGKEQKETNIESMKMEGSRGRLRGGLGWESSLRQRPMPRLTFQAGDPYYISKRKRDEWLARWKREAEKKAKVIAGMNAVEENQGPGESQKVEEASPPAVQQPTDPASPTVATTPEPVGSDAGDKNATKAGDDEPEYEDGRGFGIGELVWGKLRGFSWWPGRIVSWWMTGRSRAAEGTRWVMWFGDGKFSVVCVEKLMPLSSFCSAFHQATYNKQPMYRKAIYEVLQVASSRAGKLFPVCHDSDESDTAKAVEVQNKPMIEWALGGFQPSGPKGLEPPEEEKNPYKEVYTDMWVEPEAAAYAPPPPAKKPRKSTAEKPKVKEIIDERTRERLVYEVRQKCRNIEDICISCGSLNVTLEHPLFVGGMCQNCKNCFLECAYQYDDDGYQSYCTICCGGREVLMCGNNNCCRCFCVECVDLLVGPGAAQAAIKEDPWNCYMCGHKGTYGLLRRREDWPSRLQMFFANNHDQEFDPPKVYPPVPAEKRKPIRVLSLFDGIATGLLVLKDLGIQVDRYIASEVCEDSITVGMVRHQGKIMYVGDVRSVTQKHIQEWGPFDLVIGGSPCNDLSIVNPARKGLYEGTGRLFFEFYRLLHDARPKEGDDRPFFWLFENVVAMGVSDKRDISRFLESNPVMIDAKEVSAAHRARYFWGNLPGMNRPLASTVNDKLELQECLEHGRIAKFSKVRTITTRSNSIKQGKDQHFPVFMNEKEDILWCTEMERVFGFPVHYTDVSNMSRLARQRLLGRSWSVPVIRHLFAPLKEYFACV

Row | inhibition [5] | EC50 [4] | inhibition [6] [%] | SMILES | EC50 (KG-1) [µM] | EC50 (HCT-116) [µM] | half-life at 1000 µM [1] [h] | Activity [2] | fold change (FC) [3] | EC50 ([4]; read-out: EC50) [µM]
1 |  |  |  | O=C1c2ccccc2O[C@H](c2ccccc2[N+](=O)[O-])[C@]1(Br)[N+](=O)[O-] (racemic) | 5.3 | 12.4 | 0.7 | Dose-dependent effect | 8.8 | 5.1
2 | inactive |  |  | O=C1c2ccccc2OC(c2ccccc2[N+](=O)[O-])C1(I)[N+](=O)[O-] (racemic) |  |  | > 15 |  |  | 2.8
3 |  |  |  | COc1ccc([N+](=O)[O-])c([C@H]2Oc3ccccc3C(=O)[C@@]2(Br)[N+](=O)[O-])c1 (racemic) | 18.6 |  |  | Dose-dependent effect |  | 4.7
4 |  |  |  | O=C1c2ccccc2O[C@H](c2ccccc2[N+](=O)[O-])[C@@]1(Br)[N+](=O)[O-] (racemic) | 13 | 10.7 | 1.7 | Dose-dependent effect | 6.1 | 3.2
5 | inactive |  |  | O=C1c2ccccc2O[C@H](c2ccccc2F)[C@@]1(Br)[N+](=O)[O-] (racemic) |  |  |  |  |  | 5.7
6 |  |  |  | COc1ccc([N+](=O)[O-])c([C@H]2Oc3ccccc3C(=O)[C@]2(Br)[N+](=O)[O-])c1 (racemic) | 12.9 | 8.1 | 7 | Dose-dependent effect |  | 5.3
7 | inactive |  |  | COc1ccc([N+](=O)[O-])c([C@H]2Oc3ccccc3C(=O)[C@]2(I)[N+](=O)[O-])c1 (racemic) |  |  | > 15 |  |  | 2
8 | inactive |  |  | O=C1c2ccccc2OC(c2ccccc2)C1(Br)[N+](=O)[O-] (stereo not given) |  |  |  |  |  | 6.7
9 |  | Not Active | 0 | O=C1c2ccccc2OC(c2ccccc2[N+](=O)[O-])C1[N+](=O)[O-] (stereo not given) |  |  |  |  |  | 
10 |  | Not Active | 0 | O=C1c2ccccc2OC(c2ccccc2)C1[N+](=O)[O-] (trans isomer) |  |  |  |  |  | 
11 |  | Not Active | 0 | COc1ccc([N+](=O)[O-])c(C2Oc3ccccc3C(=O)C2[N+](=O)[O-])c1 (stereo not given) |  |  |  |  |  | 

Row | SMILES | inhibition [5] | EC50 [4] | inhibition [6] [%] | EC50 (KG-1) [µM] | EC50 (HCT-116) [µM] | half-life at 1000 µM [1] [h] | Activity [2] | fold change (FC) [3] | EC50 ([4]; read-out: EC50) [µM]
12 | COc1ccc([N+](=O)[O-])c(C2Oc3ccccc3C(=O)C2(Cl)[N+](=O)[O-])c1 (stereo not given) | inactive |  |  |  |  | 3.4 |  |  | 4.4
13 | CC1([N+](=O)[O-])C(=O)c2ccccc2OC1c1ccccc1[N+](=O)[O-] (stereo not given) | inactive |  |  |  |  |  |  |  | > 40
14 | O=C1c2ccccc2OC(c2ccccc2[N+](=O)[O-])C1(Cl)[N+](=O)[O-] (stereo not given) | inactive |  |  |  |  | 1 |  | 2 | 4.4
